Activity calls are given as the source filed them. The rule behind the calls is not given here.
Experiments:
[1] = Drug concentration in plasma of naive C57BL/6J mouse at 10 mg/kg, ip measured after 90 mins; assay type: ADME, organism-based
In short: (§1)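 Male C57Bl/6J mice, naïve, 10–12 weeks old, dosed i.p. at 10 mg/kg in 10% DMSO, 1.1% Tween 80, 21.8 mM Tris. Blood by cardiac puncture under anaesthesia at 20 or 90 min (n = 2–3 per time point). Brain concentration corrected for compound in brain vasculature. Mean nM ± SEM reported; Kp = Cbrain/Cplasma, reported as a range.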

[2] = biological target: T1, Muscarinic acetylcholine receptor M4 (Homo sapiens) (UniProt P08173); experiment: Positive allosteric modulation at human M4 mAChR expressed in Flp-In-CHO cells co-expressing CAMYEL biosensor assessed as efficacy of ACh-mediated cAMP signalling (log tau B) incubated for 5 mins by BRET assay; assay type: functional, cell-based; details: filed as positive allosteric modulator
T1 sequence (whole entry): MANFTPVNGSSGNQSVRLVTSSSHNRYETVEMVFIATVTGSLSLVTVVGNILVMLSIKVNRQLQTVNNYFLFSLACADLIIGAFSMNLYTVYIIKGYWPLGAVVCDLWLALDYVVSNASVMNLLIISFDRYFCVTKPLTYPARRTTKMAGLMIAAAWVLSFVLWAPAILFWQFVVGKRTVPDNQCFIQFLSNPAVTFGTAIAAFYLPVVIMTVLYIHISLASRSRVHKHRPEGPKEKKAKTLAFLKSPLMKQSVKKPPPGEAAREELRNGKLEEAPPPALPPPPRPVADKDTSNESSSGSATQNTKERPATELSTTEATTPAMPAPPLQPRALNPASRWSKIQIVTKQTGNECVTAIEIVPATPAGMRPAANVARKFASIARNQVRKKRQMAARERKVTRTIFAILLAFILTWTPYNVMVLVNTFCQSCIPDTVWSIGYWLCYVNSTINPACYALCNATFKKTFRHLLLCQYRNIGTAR
In short: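 CAMYEL-transfected FlpInCHO-hM4 cells (48 h post-transfection) given ACh and modulator concentration ranges in full interaction design, 5 min at 37 °C; BRET read with coelenterazine h. Fit to complete operational model of allosterism and agonism with ACh KA and modulator KB fixed from binding assays. Gives log τB and log αβ. 4–5 experiments in duplicate.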

[3] = biological target: T2, Muscarinic acetylcholine receptor M2 (Homo sapiens) (UniProt P08172); experiment: Positive allosteric modulation at human M2 mAChR expressed in Flp-In-CHO cells at 10 uM incubated for 5 mins by […]; assay type: cell-based
T2 sequence (whole entry): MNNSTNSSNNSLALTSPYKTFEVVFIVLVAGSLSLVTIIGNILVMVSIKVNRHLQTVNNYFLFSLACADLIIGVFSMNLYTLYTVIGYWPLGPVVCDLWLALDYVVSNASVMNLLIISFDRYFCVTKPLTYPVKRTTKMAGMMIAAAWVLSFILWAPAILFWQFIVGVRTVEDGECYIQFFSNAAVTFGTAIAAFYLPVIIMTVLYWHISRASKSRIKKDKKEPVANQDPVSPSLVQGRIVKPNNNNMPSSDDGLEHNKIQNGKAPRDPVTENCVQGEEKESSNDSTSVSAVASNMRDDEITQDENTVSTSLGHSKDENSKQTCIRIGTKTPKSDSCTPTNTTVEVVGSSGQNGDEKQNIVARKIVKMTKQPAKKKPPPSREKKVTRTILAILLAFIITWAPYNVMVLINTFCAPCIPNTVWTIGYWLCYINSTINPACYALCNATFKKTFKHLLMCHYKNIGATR
In short: (§2)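 FlpInCHO cells stably expressing human M1–M5 mAChRs, serum-deprived in HBSS 4 h at 37 °C, then ACh (10 nM–10 μM) with or without modulator at 10 μM for 5 min at 37 °C. Cells lysed and frozen overnight. pERK1/2 measured by AlphaScreen SureFire Ultra, as % of response to 10% FBS.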

[4] = biological target: T3, Muscarinic acetylcholine receptor M5 (Homo sapiens) (UniProt P08912); experiment: Positive allosteric modulation at human M5 mAChR expressed in Flp-In-CHO cells at 10 uM incubated for 5 mins by […]; assay type: cell-based; in short: as §2
T3 sequence (whole entry): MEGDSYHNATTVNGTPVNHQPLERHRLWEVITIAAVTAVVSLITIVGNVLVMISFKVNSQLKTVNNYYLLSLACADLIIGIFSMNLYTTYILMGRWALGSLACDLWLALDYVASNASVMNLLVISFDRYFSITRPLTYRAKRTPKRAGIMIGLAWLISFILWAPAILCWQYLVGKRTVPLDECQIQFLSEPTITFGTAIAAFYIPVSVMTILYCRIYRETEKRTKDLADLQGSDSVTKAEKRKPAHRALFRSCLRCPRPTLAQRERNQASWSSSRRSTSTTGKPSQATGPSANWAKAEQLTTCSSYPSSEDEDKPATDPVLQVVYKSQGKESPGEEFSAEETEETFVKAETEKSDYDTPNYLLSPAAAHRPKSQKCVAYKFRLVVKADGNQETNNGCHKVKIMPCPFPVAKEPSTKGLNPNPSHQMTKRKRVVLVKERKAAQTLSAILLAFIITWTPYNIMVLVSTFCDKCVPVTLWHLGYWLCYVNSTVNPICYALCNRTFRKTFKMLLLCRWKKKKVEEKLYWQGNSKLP

[5] = biological target: T1, Muscarinic acetylcholine receptor M4 (Homo sapiens); experiment: Positive allosteric modulation at human M4 mAChR expressed in Flp-In-CHO cells co-expressing CAMYEL biosensor assessed as change in ACh-mediated response incubated for 5 mins by BRET assay; assay type: cell-based; details: filed as positive allosteric modulator
In short: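 FlpInCHO cells stably expressing human M4 mAChR, transiently transfected with CAMYEL cAMP BRET biosensor (60 ng/well, PEI), assayed 48 h later in HBSS pH 7.4. Full ACh concentration-response curve alone or with modulator at 1 or 10 μM, co-added with coelenterazine h (5 μM), 5 min, 37 °C. Three-parameter logistic fit; ACh curve values subtracted from ACh+modulator values. Δbaseline and ΔEmax given as % of maximal ACh response without modulator. 4 experiments in duplicate, SEM pooled.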

[6] = Ratio of drug concentration in brain to plasma of naive C57BL/6J mouse at 10 mg/kg, ip; assay type: ADME, organism-based; details: read-out: BPR; in short: as §1
[7] = biological target: T1, Muscarinic acetylcholine receptor M4 (Homo sapiens); experiment: Displacement of 3[H]-NMS from human M4 mAChR expressed in Flp-In-CHO cells assessed as binding constant incubated for 6 hrs by microbeta2 plate reader assay; assay type: cell-based; details: filed as positive allosteric modulator
In short: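 Intact FlpInCHO-hM4 cells, 20,000/well grown overnight, in HBSS pH 7.4 with [3H]-NMS 0.5 nM, ACh (0.01 μM–10 mM) and modulator (0.1–10 μM), shaken 6 h at room temperature. Washed with ice-cold 0.9% NaCl, then scintillation counting. Nonspecific binding defined with 10 μM atropine. pKB and log α(ACh) from global fit to allosteric ternary complex model, with log α′(NMS) fixed at –3 under strong negative cooperativity. 4–5 experiments in duplicate.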

[8] = Drug concentration in plasma of naive C57BL/6J mouse at 10 mg/kg, ip measured after 20 to 30 mins; assay type: ADME, organism-based; details: in vivo, time 20-30 min; in short: as §1
[9] = Drug concentration in brain of naive C57BL/6J mouse at 10 mg/kg, ip measured after 90 mins; assay type: ADME, organism-based; details: read-out: Ct; in short: as §1

For `Cc1ccc(-c2cnn(CC3CCCC3)c2)c(-c2ccc(N)c([N+](=O)[O-])c2)n1`, the concentration at 1.5 h [1] was 657 nM, the log(activity) [2] was -1.29 and the Activity [3] was “inactive”. For the same compound, the Activity [4] was “inactive”, the deltapEC50 [5] was 1.27 and the Kp [6] was 0.3. The pKb [7] was 4.75, the concentration [8] was 2430 nM and the concentration at 1.5 h [9] was 373 nM.

With `Cc1ccc(-c2cnn(CC3CCCC3)c2)c(-c2ccc(F)c(F)c2)n1` the concentration at 1.5 h [1] was 159 nM, the log(activity) [2] was -0.07 and the Activity [3] was “inactive”. The Activity [4] was “inactive”, the deltapEC50 [5] was 0.76 and the Kp [6] was 1.6. It also gave a pKb [7] of 4.53, a concentration [8] of 915 nM and a concentration at 1.5 h [9] of 255 nM.

With `Cc1ccc(-c2cnn(CC3CCCC3)c2)c(-c2ccc3c(c2)C(=O)N(C)C3)n1` the concentration at 1.5 h [1] was 14 nM, the log(activity) [2] was -0.45 and the Activity ([3]; filed as positive allosteric modulator) was “Active”. For the same compound, the Activity [4] was “inactive”, the deltapEC50 [5] was 1.48 and the Kp [6] was 0.1. For the same compound, the pKb [7] was 6.22, the concentration [8] was 2440 nM and the concentration at 1.5 h [9] was 9 nM.
